In the EternaBench riboswitch data:

Tested on: MS2 coat protein
Test: apparent Kd, MS2 coat protein; higher = weaker binding; RNA-MaP array; tryptophan 2.4 mM where present
In short: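 Binding was read on Illumina sequencing-chip clusters where stalled E. coli RNA polymerase had transcribed each design. A titration of SNAP-549-labelled MS2 coat protein began at 0.7 or 1.5 nM and doubled to 3 µM, once without ligand and once with constant ligand, in 100 mM Tris-HCl pH 7.5, 80 mM KCl, 4 mM MgCl2, BSA, DTT, yeast tRNA and Tween-20. The apparent Kd is the median of filtered per-cluster binding-curve fits, based on green signal normalised to red-channel RNA signal and control-cluster median Fmax.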

[1] = designed as: ON switch for tryptophan, no ligand
[2] = ligand present: tryptophan, designed as: ON switch for tryptophan
[3] = designed as: OFF switch for tryptophan, no ligand
[4] = ligand present: tryptophan, designed as: OFF switch for tryptophan

Row | Sequence | apparent Kd [1] [nM] | apparent Kd [2] [nM] | apparent Kd [3] [nM] | apparent Kd [4] [nM]
1 | UAAACUACACAUGAGGAUCACCCAUGUGGCCGAGGACCGGUACGGCCGCCACUCGUGUGUUAAUAAAAGAACUGCAAGAUUCUUU | 126 | 92.6 |  | 
2 | UUCUUUGACGAUCUGGGUUUACCAGAUCGACGAGGACCGGUACGGCCGCCACUCGUGUUUUCUUUACAUGAGGAUCACCCAUGUU | 16.4 | 15.6 |  | 
3 | GGAGUCGUCACGGCCGCCACUGCGGUGGUGUGACAUGAGGAUCACCCAUGUUGUCAUGCGGCCCUUAGGACCGGGUGUCGGUUCC |  |  | 51.5 | 59.1
4 | GCGUUCUCUGCGGCCGCCACUCAAGGAGCUACAUAGCUCCUAGACAUGAGGAUCACCCAUGUGGCGAGGACCGGGUAGAUCCUUA | 202 | 168 |  | 
5 | AGCUACUCGUUCCUCAUGUACGAGUGGCAACGAGGACCGGUACGGCCGCCACUCGAAUAAACAUGAGGAUCACCCAUGUACAAAU | 54.6 | 120 |  | 
6 | AAUGUGAAGGCGGCCGCCACUGAUAAUAGACAUGAGGAUCACCCAUGUAUAAAUCCUCAAUAAGACAGGACCGGGCCAACUACGU |  |  | 105 | 125
7 | GAGGAAACUCACAUGAGGAUCACCCAUGUACGAGGACCGGUACGGCCGCCACUCGAAACCAUGGGCGGUUGUACAUGGAAACAUG |  |  | 24.8 | 74.8
8 | AUGCAGAGCACGGCCGCCACUCCAUGUAUACAUGAGGAUCACCCAUGUAAUUUGUAUUUUUUAUAGAGGACCGGGUGAAAUGCAA | 34.3 | 18.2 |  | 
9 | AUAAGCUGUACCGGAAUAUCCUCAUGUAUACGAGGACCGGUACGGCCGCCACUCGAUAACAUGAGGAUCACCCAUGUAAUAAUAA |  |  | 11.2 | 11.2
10 | GCCGCGGCCGCGAUACACAUGGGUAUGUAACGAGGACCGGUACGGCCGCCACUCGAGAUAAUGUACAUGAGGAUCACCCAUGUAC |  |  | 11.5 | 13.3
11 | AGGUGCUGAUCGGCCGCCACUGAGAGGACGUGAACUUUAGCUGGUUACAUGAGGAUCACCCAUGUCAGGACCGGGAUUAGUUUGC |  |  | 9.26 | 17.4
12 | AUAUAUACAUGAGGAUCACCCAUGUUAUUACGAGGACCGGUACGGCCGCCACUCGAUAGAGUAGAAGUAAAUUUUAAUUCAUGUA | 14.5 | 13 |  | 
13 | GAUAUGGAAACAUGUCAGAUCCUUACCGGUCGAGGACCGGUACGGCCGCCACUCGAAAAUAAUAAACAUGAGGAUCACCCAUGUA |  |  | 14.4 | 32
14 | UGGAGUAGGACGGCCGCCACUAUACAAUGUGUAUACAUGAGGAUCACCCAUGUAAUCCUCGGAGAUAGGACCGGGUCAAGUUGUG |  |  | 53.6 | 50.5
15 | ACAUGAGGAUCACCCAUGUGCAUCACCCGACGAGGACCGGUACGGCCGCCACUCGGGUAUAUAUUUACAUCGGGUGAUUUUACGU | 22.8 | 21 |  | 
16 | AGAGCAUUGACGGCCGCCACUCAUGUCACAUGAGGAUCACCCAUGUGAUGGGUGAUCGCCCGGUUGAGGACCGGGUCAAUGCUCA | 43 | 28.5 |  | 
17 | ACAUGAGGAUCACCCAUGUGUGUAAAUCCUCGAGGACCGGUACGGCCGCCACUCGAACGAGUGUAAGUUGAAUGUAACAUUCAAC | 85.5 | 33.7 |  | 
18 | AAGCUUCGCAUAGGAAAACUAUGUGAAGCUCGAGGACCGGUACGGCCGCCACUCGUCCUCAACAUGAGGAUCACCCAUGUAAUAA |  |  | 22.5 | 28.2
